In ChEMBL document CHEMBL1122809, “Improved synthesis and antitumor activity of 2-bromo-2'-deoxyadenosine” (1984):

Legend:
L1210 [1] = assay: Antitumor activity expressed as life span was determined against inoculated L1210 leukemia cells (1*10e5) in mice by 11.3 mg/kg dosage of compound (qd (x 3), for days 1, 4, 7); assay type: functional, Mus musculus
In short: (§1)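 Female mice (~18 g, housed six per cage) received L1210 cells intraperitoneally on day 0. Drug was made fresh and injected at 0.01 mL/g; the stated dose is per injection. Controls received the same volume of 0.154 M NaCl. Survival was followed, with deaths assigned to tumour by necropsy or to drug toxicity by set criteria. Life span is given as mean ± SD.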

L1210 [2] = assay: Antitumor activity expressed as life span was determined against inoculated L1210 leukemia cells (1*10e5) in mice by 17.3 mg/kg dosage of compound (qd (x 3), for days 1,5,9); assay type: functional, Mus musculus; in short: as §1
L1210 [3] = assay: Antitumor activity expressed as life span was determined against inoculated L1210 leukemia cells (1*10e5) in mice by 22.5 mg/kg dosage of compound (qd (x 3), for days 1, 4, 7); assay type: functional, Mus musculus; in short: as §1
L1210 [4] = assay: Antitumor activity expressed as life span was determined against inoculated L1210 leukemia cells (1*10e6) in mice by 110 mg/kg dosage of compound (qd (x 3), for days 1- 7); assay type: functional, Mus musculus; in short: as §1
L1210 [5] = assay: Antitumor activity expressed percentage increase in life span was determined against inoculated L1210 leukemia cells (1*10e5) in mice by 5.6 mg/kg dosage of compound (qd (x 3), for days 1, 4, 7,10,13,16); assay type: functional; conditions: Mus musculus
In short: (§2)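 L1210 cells were given intraperitoneally to female mice (~18 g). Freshly prepared drug was injected at 0.01 mL/g, dose per injection, and saline-injected controls were run. The end point was duration of survival. ILS was calculated as percent increase in mean life span over controls. Mice surviving 60 days or more counted as long-term survivors, scored as 60 days.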

L1210 [6] = assay: Antitumor activity expressed percentage increase in life span was determined against inoculated L1210 leukemia cells (1*10e5) in mice by 22.5 mg/kg dosage of compound (qd (x 3), for days 1, 4, 7); assay type: functional; conditions: Mus musculus; in short: as §2
L1210 [7] = assay: Antitumor activity expressed percentage increase in life span was determined against inoculated L1210 leukemia cells (1*10e5) in mice by 22.5 mg/kg dosage of compound (qd (x 3), for days 1, 4, 7,10,13,16); assay type: functional; conditions: Mus musculus; in short: as §2
L1210 [8] = assay: Antitumor activity expressed percentage increase in life span was determined against inoculated L1210 leukemia cells (1*10e5) in mice by 22.5 mg/kg dosage of compound (qd (x 3), for days 1,5,9); assay type: functional; conditions: Mus musculus; in short: as §2
L1210 [9] = assay: Antitumor activity expressed percentage increase in life span was determined against inoculated L1210 leukemia cells (1*10e5) in mice by 45 mg/kg dosage of compound (qd (x 3), for days 1, 4, 7); assay type: functional; conditions: Mus musculus; in short: as §2
L1210 [10] = assay: Antitumor activity expressed percentage increase in life span was determined against inoculated L1210 leukemia cells (1*10e6) in mice by 45 mg/kg dosage of compound (qd (x 3), for days 1, 4, 7); assay type: functional; conditions: Mus musculus; in short: as §2
M5076 = assay: Antitumor activity was evaluated by measuring mean life span in tumor (M5076) inoculated mice at 22.5 mg/kg (qd3hx8),days 1,4,7,15,18,21; assay type: functional, Mus musculus
In short: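 Female mice of about 18 g received subcutaneous M5076 implants like those used for serial passage. Drug was prepared just before use and injected at 0.01 mL/g every 3 h (×8) on days 1, 4, 7, 15, 18 and 21, with the dose stated per injection. Controls received 0.154 M NaCl, and groups held 18 mice. Survival and tumor volume were recorded, and %ILS was derived from mean life span.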

L1210 [11] = assay: Antitumor activity expressed percentage increase in life span was determined against inoculated L1210 leukemia cells (1*10e6) in mice by 5.6 mg/kg dosage of compound (qd (x 3), for days 1, 4, 7); assay type: functional; conditions: Mus musculus; in short: as §2
L1210 [12] = assay: Antitumor activity expressed percentage increase in life span was determined against inoculated L1210 leukemia cells (1*10e6) in mice by 5.6 mg/kg dosage of compound (qd (x 3), for days 1, 4, 7,10,13,16); assay type: functional; conditions: Mus musculus
L1210 [13] = assay: Antitumor activity expressed percentage increase in life span was determined against inoculated L1210 leukemia cells (1*10e6) in mice by 70 mg/kg dosage of compound (qd (x 3), for days 1-7); assay type: functional; conditions: Mus musculus
In short: (§3)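 Female mice of about 18 g (BDF1, DBA/2 or C57Bl/6 stocks used) were inoculated intraperitoneally with 1 × 10^6 L1210 cells. Freshly prepared drug was given once daily from about 24 h after inoculation at 0.01 mL/g, with the dose stated per injection. Controls received 0.154 M NaCl, and groups held 6 mice. %ILS was taken from mean survival, with mice alive at 60 days or more counted as 60 days.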

L1210 [14] = assay: Antitumor activity expressed percentage increase in life span was determined against inoculated L1210 leukemia cells (1*10e6) in mice by 90 mg/kg dosage of compound (qd (x 3), for days 1- 7); assay type: functional; conditions: Mus musculus; in short: as §3
L1210 [15] = assay: Antitumor activity expressed as life span was determined against inoculated L1210 leukemia cells (1*10e6) in mice by 5.6 mg/kg dosage of compound (qd (x 3), for days 1, 4, 7,10,13,16); assay type: functional, Mus musculus; in short: as §1
L1210 [16] = assay: Antitumor activity expressed as life span was determined against inoculated L1210 leukemia cells (1*10e6) in mice by 70 mg/kg dosage of compound (qd (x 3), for days 1, 4, 7); assay type: functional, Mus musculus; in short: as §1
L1210 [17] = assay: Antitumor activity expressed as life span was determined against inoculated L1210 leukemia cells (1*10e6) in mice by 70 mg/kg dosage of compound (qd (x 3), for days 1- 7); assay type: functional, Mus musculus; in short: as §1
L1210 [18] = assay: Antitumor activity expressed as life span was determined against inoculated L1210 leukemia cells (1*10e6) in mice by 140 mg/kg dosage of compound (qd (x 3), for days 1, 4, 7); assay type: functional, Mus musculus; in short: as §1
B16 melanoma (mouse) [19] = assay: Antitumor activity was evaluated by measuring mean life span in tumor (B16 melanoma) inoculated mice at 22.5 mg/kg (qd3hx8),days 1,4,7,10
B16 melanoma (mouse) [20] = assay: Antitumor activity was evaluated by measuring mean life span in tumor (B16 melanoma) inoculated mice at 22.5 mg/kg (qd3hx8),days 1,4,7,10,13,16
B16 melanoma (mouse) [21] = assay: Antitumor activity expressed percentage increase in life span was determined against inoculated B16 melanoma in mice by 22.5 mg/kg dosage of compound (qd3hx8), for days 1,4,7,10
B16 melanoma (mouse) [22] = assay: Antitumor activity expressed percentage increase in life span was determined against inoculated B16 melanoma in mice by 11.3 mg/kg dosage of compound (qd3hx8), for days 1,4,7,10
L1210 [23] = assay: Antitumor activity expressed as life span was determined against inoculated L1210 leukemia cells (1*10e5) in mice by 5.6 mg/kg dosage of compound (q 3 h (x 8), for days 1, 4, 7,10,13,16)

Nc1nc(Br)nc2c1ncn2[C@H]1C[C@H](O)[C@@H](CO)O1
Life span (L1210 [1]): 14.33 days | Life span (L1210 [2]): 14 days | Life span (L1210 [3]): 23.75 days | Life span (L1210 [4]): 4.17 days | ILS at 5.6 mg/kg (L1210 [5]): 45% | ILS at 22.5 mg/kg (L1210 [6]): 224% | ILS at 22.5 mg/kg (L1210 [7]): 153% | ILS at 22.5 mg/kg (L1210 [8]): 176% | ILS at 45 mg/kg (L1210 [9]): 417% | ILS at 45 mg/kg (L1210 [10]): 113% | Life span (M5076): 43.33 days | ILS at 5.6 mg/kg (L1210 [11]): 75% | ILS at 5.6 mg/kg (L1210 [12]): 48% | ILS at 70 mg/kg (L1210 [13]): 11% | ILS at 90 mg/kg (L1210 [14]): 0% | Life span (L1210 [15]): 10.5 days | Life span (L1210 [16]): 6.5 days | Life span (L1210 [17]): 7 days | Life span (L1210 [18]): 8 days | Life span (B16 melanoma (mouse) [19]): 20.89 days | Life span (B16 melanoma (mouse) [20]): 19.22 days | ILS at 22.5 mg/kg (B16 melanoma (mouse) [21]): 50% | ILS at 11.3 mg/kg (B16 melanoma (mouse) [22]): 66% | Life span (L1210 [23]): 11.83 days
